Experimental data: ChEMBL document CHEMBL2150917, “Lignopurines: a new family of hybrids between cyclolignans and purines. Synthesis and biological evaluation” (2012)
Active and inactive are the calls of the source. The rule behind the calls is not given here.

These compounds were tested on HT-29 (assay: Growth inhibition of human HT-29 cells after 72 hrs by SRB assay). Details: HT-29, 72 h.
Type: functional
How it was run: (§1)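 Cells seeded at 5×10^3/well in RPMI and attached for 18 h drug-free. Samples added in DMSO/H2O 3:7 for 72 h exposure. Cells then fixed with cold TCA for 60 min at 4 °C, stained with 0.4% SRB in 1% acetic acid for 10 min, stain solubilized in Tris and read at 490 nm. GI50 from 100×[(T−T0)/(C−T0)]=50; mean of triplicates.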

Point of comparison: `COc1cc([C@@H]2c3cc4c(cc3C=C(C=O)[C@H]2C(=O)OCc2ccc(CBr)cc2)OCO4)cc(OC)c1OC`, GI50 77 nM. Against it:
- CCCNCC1=Cc2cc3c(cc2[C@@H](c2cc(OC)c(OC)c(OC)c2)[C@@H]1C(=O)OCc1ccc(Cn2cnc4c(Cl)ncnc42)cc1)OCO3 — 8.2-fold higher, 630 nM
- CCC/N=C/C1=Cc2cc3c(cc2[C@@H](c2cc(OC)c(OC)c(OC)c2)[C@@H]1C(=O)OCc1ccc(Cn2cnc4c(Cl)ncnc42)cc1)OCO3 — within 1.5-fold, 90 nM
- COc1cc(-c2c(C(=O)OCCCn3cnc4c(Cl)ncnc43)c(C=O)cc3cc4c(cc23)OCO4)cc(OC)c1OC — 27-fold higher, 2100 nM
- COc1cc([C@@H]2c3cc4c(cc3C=C(C=O)[C@H]2C(=O)OCCCCCCn2cnc3cncnc32)OCO4)cc(OC)c1OC — 6.9-fold higher, 530 nM
- COc1cc([C@@H]2c3cc4c(cc3C=C(C=O)[C@H]2C(=O)OCCCBr)OCO4)cc(OC)c1OC — 1.8-fold higher, 140 nM
- CCCNc1ncnc2c1ncn2CCCCCCOC(=O)[C@@H]1C(C=O)=Cc2cc3c(cc2[C@H]1c1cc(OC)c(OC)c(OC)c1)OCO3 — 16-fold higher, 1200 nM
- COc1cc([C@@H]2c3cc4c(cc3[C@H](O)[C@@H](CO)[C@H]2C(=O)OCCCCCCBr)OCO4)cc(OC)c1OC — 2.1-fold higher, 160 nM
- COc1cc([C@@H]2c3cc4c(cc3C=C(C=O)[C@H]2C(=O)OCCCCCCn2cnc3c(Cl)ncnc32)OCO4)cc(OC)c1OC — 10-fold higher, 770 nM

Each compound was assayed on HeLa (assay: Induction of cell cycle arrest in human HeLa cells assessed as accumulation at G2/M phase at 1 uM after 24 hrs by propidium iodide staining-based FACS flow cytometry). Details: not given.
Type: functional
How it was run: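 Mycoplasma-negative HeLa cells in DMEM with 10% heat-inactivated FCS, 2 mM L-glutamine, penicillin/streptomycin, 37 °C, 5% CO2; exposed to 1 µM for 24 h alongside untreated controls. 3–5×10^5 cells fixed overnight in 70% ethanol at 4 °C, PBS-washed, 1 h with 1 mg/mL RNase A plus 20 µg/mL propidium iodide at room temperature; flow cytometry for % G2/M; three independent experiments.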

`COc1cc(-c2c(C(=O)OCCCn3cnc4c(Cl)ncnc43)c(C=O)cc3cc4c(cc23)OCO4)cc(OC)c1OC` was tested, and the Activity was “Active”.
For `COc1cc([C@@H]2c3cc4c(cc3C=C(C=O)[C@H]2C(=O)OCCCCCCn2cnc3cncnc32)OCO4)cc(OC)c1OC`, the Activity was “Active”.
`CCCNc1ncnc2c1ncn2CCCCCCOC(=O)[C@@H]1C(C=O)=Cc2cc3c(cc2[C@H]1c1cc(OC)c(OC)c(OC)c1)OCO3` was tested, and the Activity was “Active”.
For `COc1cc([C@@H]2c3cc4c(cc3C=C(C=O)[C@H]2C(=O)OCCCCCCn2cnc3c(Cl)ncnc32)OCO4)cc(OC)c1OC`, the Activity was “Active”.

These compounds were tested on A549 (assay: Growth inhibition of human A549 cells after 72 hrs by SRB assay). Details: A549, 72 h.
Type: functional
How it was run: as §1

Point of comparison: `CCC/N=C/C1=Cc2cc3c(cc2[C@@H](c2cc(OC)c(OC)c(OC)c2)[C@@H]1C(=O)OCc1ccc(Cn2cnc4c(Cl)ncnc42)cc1)OCO3`, GI50 59 nM. Against it:
- CCCNCC1=Cc2cc3c(cc2[C@@H](c2cc(OC)c(OC)c(OC)c2)[C@@H]1C(=O)OCc1ccc(Cn2cnc4c(Cl)ncnc42)cc1)OCO3 — 9.8-fold higher, 580 nM
- COc1cc(-c2c(C(=O)OCCCn3cnc4c(Cl)ncnc43)c(C=O)cc3cc4c(cc23)OCO4)cc(OC)c1OC — 34-fold higher, 2000 nM
- COc1cc([C@@H]2c3cc4c(cc3C=C(C=O)[C@H]2C(=O)OCc2ccc(CBr)cc2)OCO4)cc(OC)c1OC — within 1.5-fold, 85 nM
- COc1cc([C@@H]2c3cc4c(cc3C=C(C=O)[C@H]2C(=O)OCCCCCCn2cnc3cncnc32)OCO4)cc(OC)c1OC — 5.3-fold higher, 310 nM
- COc1cc([C@@H]2c3cc4c(cc3C=C(C=O)[C@H]2C(=O)OCCCBr)OCO4)cc(OC)c1OC — 3.2-fold higher, 190 nM
- CCCNc1ncnc2c1ncn2CCCCCCOC(=O)[C@@H]1C(C=O)=Cc2cc3c(cc2[C@H]1c1cc(OC)c(OC)c(OC)c1)OCO3 — 20-fold higher, 1200 nM
- COc1cc([C@@H]2c3cc4c(cc3[C@H](O)[C@@H](CO)[C@H]2C(=O)OCCCCCCBr)OCO4)cc(OC)c1OC — 4.2-fold higher, 250 nM
- COc1cc([C@@H]2c3cc4c(cc3C=C(C=O)[C@H]2C(=O)OCCCCCCn2cnc3c(Cl)ncnc32)OCO4)cc(OC)c1OC — 6.8-fold higher, 400 nM

Each compound was assayed on HeLa (assay: Disruption of microtubule network in human HeLa cells at 1 uM after 24 hrs by DAPI staining-based confocal laser scanning microscopy relative to control). Details: not given.
Type: cell-based
How it was run: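 HeLa cells in DMEM with 10% heat-inactivated FCS, 2 mM L-glutamine, penicillin/streptomycin, 37 °C, 5% CO2, grown on poly-L-lysine coverslips; 1 µM, 24 h. Fixed in 4% paraformaldehyde in HPEM (pH 6.6), 0.5% Triton X-100 permeabilized, anti-alpha-tubulin mouse mAb (1:150), Cy2 anti-mouse IgG, DAPI nuclei; confocal imaging versus untreated cells; at least three experiments.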

With `COc1cc(-c2c(C(=O)OCCCn3cnc4c(Cl)ncnc43)c(C=O)cc3cc4c(cc23)OCO4)cc(OC)c1OC` the Activity was “Active”.
In the case of `COc1cc([C@@H]2c3cc4c(cc3C=C(C=O)[C@H]2C(=O)OCCCCCCn2cnc3cncnc32)OCO4)cc(OC)c1OC`, the Activity was “Active”.
With `CCCNc1ncnc2c1ncn2CCCCCCOC(=O)[C@@H]1C(C=O)=Cc2cc3c(cc2[C@H]1c1cc(OC)c(OC)c(OC)c1)OCO3` the Activity was “Active”.
For `COc1cc([C@@H]2c3cc4c(cc3C=C(C=O)[C@H]2C(=O)OCCCCCCn2cnc3c(Cl)ncnc32)OCO4)cc(OC)c1OC`, the Activity was “Active”.

The compounds below were run on MDA-MB-231 (assay: Growth inhibition of human MDA-MB-231 cells after 72 hrs by SRB assay). Details: MDA-MB-231, 72 h.
Type: functional
How it was run: as §1

Point of comparison: `COc1cc([C@@H]2c3cc4c(cc3C=C(C=O)[C@H]2C(=O)OCCCCCCn2cnc3c(Cl)ncnc32)OCO4)cc(OC)c1OC`, GI50 3100 nM. Against it:
- CCCNCC1=Cc2cc3c(cc2[C@@H](c2cc(OC)c(OC)c(OC)c2)[C@@H]1C(=O)OCc1ccc(Cn2cnc4c(Cl)ncnc42)cc1)OCO3 — 2.4-fold lower, 1300 nM
- CCC/N=C/C1=Cc2cc3c(cc2[C@@H](c2cc(OC)c(OC)c(OC)c2)[C@@H]1C(=O)OCc1ccc(Cn2cnc4c(Cl)ncnc42)cc1)OCO3 — 4.2-fold lower, 740 nM
- COc1cc(-c2c(C(=O)OCCCn3cnc4c(Cl)ncnc43)c(C=O)cc3cc4c(cc23)OCO4)cc(OC)c1OC — 1.6-fold higher, 5000 nM
- COc1cc([C@@H]2c3cc4c(cc3C=C(C=O)[C@H]2C(=O)OCc2ccc(CBr)cc2)OCO4)cc(OC)c1OC — 4.4-fold lower, 700 nM
- COc1cc([C@@H]2c3cc4c(cc3C=C(C=O)[C@H]2C(=O)OCCCCCCn2cnc3cncnc32)OCO4)cc(OC)c1OC — within 1.5-fold, 2400 nM
- COc1cc([C@@H]2c3cc4c(cc3C=C(C=O)[C@H]2C(=O)OCCCBr)OCO4)cc(OC)c1OC — 24-fold lower, 130 nM
- CCCNc1ncnc2c1ncn2CCCCCCOC(=O)[C@@H]1C(C=O)=Cc2cc3c(cc2[C@H]1c1cc(OC)c(OC)c(OC)c1)OCO3 — 1.6-fold higher, 5100 nM
- COc1cc([C@@H]2c3cc4c(cc3[C@H](O)[C@@H](CO)[C@H]2C(=O)OCCCCCCBr)OCO4)cc(OC)c1OC — 8.9-fold lower, 350 nM
